Source: ChEMBL document CHEMBL1275379, “Indazolylpyrazolopyrimidine as highly potent B-Raf inhibitors with in vivo activity” (J Med Chem, 2010)
The source made the active and inactive calls. The rule behind the calls is not given here.

What was measured:
[1] = target: Serine/threonine-protein kinase pim-1 (Homo sapiens) (UniProt P11309); assay: Inhibition of PIM1 at 1 uM
[2] = target: RAC-beta serine/threonine-protein kinase (Homo sapiens) (UniProt P31751); assay: Inhibition of AKT2 at 1 uM
[3] = target: Tyrosine-protein kinase BTK (Homo sapiens) (UniProt Q06187); assay: Inhibition of BTK at 1 uM
[4] = target: T1, Angiopoietin-1 receptor (Homo sapiens, UniProt Q02763); assay: Inhibition of TEK
T1 sequence (Q02763 whole entry): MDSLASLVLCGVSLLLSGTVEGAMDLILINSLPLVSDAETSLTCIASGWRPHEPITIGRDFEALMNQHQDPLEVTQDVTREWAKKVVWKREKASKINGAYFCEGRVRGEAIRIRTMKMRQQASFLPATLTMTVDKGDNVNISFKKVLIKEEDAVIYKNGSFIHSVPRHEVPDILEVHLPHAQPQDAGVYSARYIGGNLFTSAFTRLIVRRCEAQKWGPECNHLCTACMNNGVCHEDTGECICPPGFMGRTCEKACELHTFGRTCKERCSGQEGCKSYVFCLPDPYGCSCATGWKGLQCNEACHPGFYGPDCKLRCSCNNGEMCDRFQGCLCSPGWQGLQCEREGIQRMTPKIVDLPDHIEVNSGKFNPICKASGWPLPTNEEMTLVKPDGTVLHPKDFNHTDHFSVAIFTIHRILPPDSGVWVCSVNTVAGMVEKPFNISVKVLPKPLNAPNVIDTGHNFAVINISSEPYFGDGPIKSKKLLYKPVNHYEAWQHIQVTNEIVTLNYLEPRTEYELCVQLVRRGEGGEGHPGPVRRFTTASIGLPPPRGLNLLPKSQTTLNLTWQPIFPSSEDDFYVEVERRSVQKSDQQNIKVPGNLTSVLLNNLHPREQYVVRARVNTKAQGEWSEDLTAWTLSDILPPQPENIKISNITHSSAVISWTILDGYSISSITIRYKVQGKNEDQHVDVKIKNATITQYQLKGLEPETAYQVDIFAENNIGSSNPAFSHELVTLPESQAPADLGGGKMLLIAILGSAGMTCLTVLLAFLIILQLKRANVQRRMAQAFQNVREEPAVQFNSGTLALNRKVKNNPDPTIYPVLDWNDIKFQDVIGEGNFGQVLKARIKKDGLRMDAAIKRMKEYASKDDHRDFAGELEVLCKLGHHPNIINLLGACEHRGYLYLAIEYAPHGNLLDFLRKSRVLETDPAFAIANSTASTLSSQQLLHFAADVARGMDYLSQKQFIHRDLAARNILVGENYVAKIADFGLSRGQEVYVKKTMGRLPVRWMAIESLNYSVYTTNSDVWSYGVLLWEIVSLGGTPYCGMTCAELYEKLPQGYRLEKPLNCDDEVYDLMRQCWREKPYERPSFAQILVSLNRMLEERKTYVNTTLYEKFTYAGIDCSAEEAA

[5] = target: Tyrosine-protein kinase ABL1 (Homo sapiens, UniProt P00519); assay: Inhibition of ABL1 at 1 uM
Tyrosine-protein kinase ABL1, sequence (P00519 whole entry): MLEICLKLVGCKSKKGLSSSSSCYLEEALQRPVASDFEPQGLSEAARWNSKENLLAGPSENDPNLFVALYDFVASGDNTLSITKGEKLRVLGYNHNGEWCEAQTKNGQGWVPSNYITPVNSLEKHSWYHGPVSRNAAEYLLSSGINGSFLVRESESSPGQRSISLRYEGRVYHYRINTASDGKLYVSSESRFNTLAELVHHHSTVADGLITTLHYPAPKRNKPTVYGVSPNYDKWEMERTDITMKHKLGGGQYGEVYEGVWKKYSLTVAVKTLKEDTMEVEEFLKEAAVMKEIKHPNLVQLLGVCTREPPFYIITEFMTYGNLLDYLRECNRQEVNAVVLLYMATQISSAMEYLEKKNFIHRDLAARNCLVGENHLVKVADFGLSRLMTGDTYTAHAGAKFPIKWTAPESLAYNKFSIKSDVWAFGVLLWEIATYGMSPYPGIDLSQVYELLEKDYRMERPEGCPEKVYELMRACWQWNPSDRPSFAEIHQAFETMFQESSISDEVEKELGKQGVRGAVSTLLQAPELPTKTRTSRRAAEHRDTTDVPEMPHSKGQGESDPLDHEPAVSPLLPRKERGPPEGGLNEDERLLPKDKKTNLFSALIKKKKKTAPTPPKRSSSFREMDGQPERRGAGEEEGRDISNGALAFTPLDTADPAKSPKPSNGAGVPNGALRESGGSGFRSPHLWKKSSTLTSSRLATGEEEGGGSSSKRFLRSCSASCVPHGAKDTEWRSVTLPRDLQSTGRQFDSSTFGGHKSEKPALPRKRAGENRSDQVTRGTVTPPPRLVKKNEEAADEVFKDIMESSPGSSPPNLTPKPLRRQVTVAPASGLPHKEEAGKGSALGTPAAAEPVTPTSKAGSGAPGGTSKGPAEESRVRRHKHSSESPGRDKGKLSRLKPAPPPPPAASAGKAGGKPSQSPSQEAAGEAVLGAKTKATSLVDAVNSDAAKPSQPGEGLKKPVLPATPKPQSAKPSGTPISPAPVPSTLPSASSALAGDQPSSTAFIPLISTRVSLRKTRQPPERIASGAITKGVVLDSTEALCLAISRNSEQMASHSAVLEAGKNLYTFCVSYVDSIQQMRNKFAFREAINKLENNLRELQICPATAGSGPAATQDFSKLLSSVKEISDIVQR

[6] = target: Tyrosine-protein kinase Fes/Fps (Homo sapiens) (UniProt P07332); assay: Inhibition of FES at 1 uM
[7] = target: Tyrosine-protein kinase JAK2 (Homo sapiens) (UniProt O60674); assay: Inhibition of JAK2 at 1 uM
Tyrosine-protein kinase JAK2 (Homo sapiens), sequence (O60674 whole entry): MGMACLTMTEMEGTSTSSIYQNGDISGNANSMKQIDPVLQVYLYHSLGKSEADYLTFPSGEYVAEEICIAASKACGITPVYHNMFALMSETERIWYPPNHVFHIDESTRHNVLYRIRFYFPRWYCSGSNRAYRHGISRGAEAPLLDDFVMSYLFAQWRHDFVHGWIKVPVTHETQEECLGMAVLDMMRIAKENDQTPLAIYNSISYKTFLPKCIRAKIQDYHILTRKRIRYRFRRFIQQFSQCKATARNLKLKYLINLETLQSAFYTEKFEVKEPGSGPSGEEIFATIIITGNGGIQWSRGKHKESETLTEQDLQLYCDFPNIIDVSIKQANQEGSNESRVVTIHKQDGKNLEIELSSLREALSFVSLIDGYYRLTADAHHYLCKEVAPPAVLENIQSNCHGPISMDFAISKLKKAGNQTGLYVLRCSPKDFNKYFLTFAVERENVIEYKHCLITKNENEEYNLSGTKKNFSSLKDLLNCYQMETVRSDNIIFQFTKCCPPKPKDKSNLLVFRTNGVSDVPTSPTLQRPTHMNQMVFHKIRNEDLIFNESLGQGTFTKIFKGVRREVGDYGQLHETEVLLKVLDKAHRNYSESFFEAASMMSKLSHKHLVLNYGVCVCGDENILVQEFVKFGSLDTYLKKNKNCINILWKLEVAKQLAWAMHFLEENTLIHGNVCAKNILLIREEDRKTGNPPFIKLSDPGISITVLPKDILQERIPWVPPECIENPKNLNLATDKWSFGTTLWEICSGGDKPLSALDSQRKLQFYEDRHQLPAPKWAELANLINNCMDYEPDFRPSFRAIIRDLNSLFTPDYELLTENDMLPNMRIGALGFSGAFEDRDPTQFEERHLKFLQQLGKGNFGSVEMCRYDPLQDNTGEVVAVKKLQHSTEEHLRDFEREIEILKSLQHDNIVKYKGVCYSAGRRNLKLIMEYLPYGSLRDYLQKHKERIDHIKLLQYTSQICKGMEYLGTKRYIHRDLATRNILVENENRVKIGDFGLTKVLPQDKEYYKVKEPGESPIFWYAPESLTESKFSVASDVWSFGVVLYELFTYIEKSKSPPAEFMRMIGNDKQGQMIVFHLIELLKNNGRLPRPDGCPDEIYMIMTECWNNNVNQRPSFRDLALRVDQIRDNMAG

[8] = target: Serine/threonine-protein kinase Chk2 (Homo sapiens) (UniProt O96017); assay: Inhibition of CHEK2 at 1 uM
[9] = target: Focal adhesion kinase 1 (PTK2) (Homo sapiens) (UniProt Q05397); assay: Inhibition of PTK2 at 1 uM
[10] = target: Mitogen-activated protein kinase 3 (Homo sapiens) (UniProt P27361); assay: Inhibition of MAPK3 at 1 uM
[11] = test system: A-375; assay: Antitumor activity against human A375 cells xenografted in nude mouse assessed as tumor growth inhibition at 7.5 mg/kg, po; type: functional; details: read-out: TGI
Method in brief: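 A375 xenografts in nude mice dosed orally once daily; n = 10 per arm; tumour size measured by caliper at set times; error shown as standard deviation.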

[12] = Inhibition of MAP3K at 1 uM
[13] = test system: Mus musculus; assay: Inhibition of BRAF-mediated ERK phosphorylation in human A375 cells xenografted nude mouse at 50 mg/kg, iv after 24 hrs; type: functional, organism-based; design: dose 50 mg/kg; details: A-375
[14] = target: Inhibitor of nuclear factor kappa-B kinase subunit beta (Homo sapiens) (UniProt O14920); assay: Inhibition of IKBKB at 1 uM
[15] = target: Tyrosine-protein kinase Yes (Homo sapiens, UniProt P07947); details: 1 uM
[16] = target: RAC-alpha serine/threonine-protein kinase (Homo sapiens) (UniProt P31749); assay: Inhibition of AKT1 at 1 uM
[17] = target: Serine/threonine-protein kinase B-raf (Homo sapiens, UniProt P15056); assay: Inhibition of BRAF
[18] = target: Protein kinase C delta type (Homo sapiens) (UniProt Q05655); assay: Inhibition of PRKCD at 1 uM
[19] = target: Platelet-derived growth factor receptor alpha (Homo sapiens) (UniProt P16234); assay: Inhibition of PDGFRA at 1 uM
Platelet-derived growth factor receptor alpha (Homo sapiens), sequence (P16234 whole entry): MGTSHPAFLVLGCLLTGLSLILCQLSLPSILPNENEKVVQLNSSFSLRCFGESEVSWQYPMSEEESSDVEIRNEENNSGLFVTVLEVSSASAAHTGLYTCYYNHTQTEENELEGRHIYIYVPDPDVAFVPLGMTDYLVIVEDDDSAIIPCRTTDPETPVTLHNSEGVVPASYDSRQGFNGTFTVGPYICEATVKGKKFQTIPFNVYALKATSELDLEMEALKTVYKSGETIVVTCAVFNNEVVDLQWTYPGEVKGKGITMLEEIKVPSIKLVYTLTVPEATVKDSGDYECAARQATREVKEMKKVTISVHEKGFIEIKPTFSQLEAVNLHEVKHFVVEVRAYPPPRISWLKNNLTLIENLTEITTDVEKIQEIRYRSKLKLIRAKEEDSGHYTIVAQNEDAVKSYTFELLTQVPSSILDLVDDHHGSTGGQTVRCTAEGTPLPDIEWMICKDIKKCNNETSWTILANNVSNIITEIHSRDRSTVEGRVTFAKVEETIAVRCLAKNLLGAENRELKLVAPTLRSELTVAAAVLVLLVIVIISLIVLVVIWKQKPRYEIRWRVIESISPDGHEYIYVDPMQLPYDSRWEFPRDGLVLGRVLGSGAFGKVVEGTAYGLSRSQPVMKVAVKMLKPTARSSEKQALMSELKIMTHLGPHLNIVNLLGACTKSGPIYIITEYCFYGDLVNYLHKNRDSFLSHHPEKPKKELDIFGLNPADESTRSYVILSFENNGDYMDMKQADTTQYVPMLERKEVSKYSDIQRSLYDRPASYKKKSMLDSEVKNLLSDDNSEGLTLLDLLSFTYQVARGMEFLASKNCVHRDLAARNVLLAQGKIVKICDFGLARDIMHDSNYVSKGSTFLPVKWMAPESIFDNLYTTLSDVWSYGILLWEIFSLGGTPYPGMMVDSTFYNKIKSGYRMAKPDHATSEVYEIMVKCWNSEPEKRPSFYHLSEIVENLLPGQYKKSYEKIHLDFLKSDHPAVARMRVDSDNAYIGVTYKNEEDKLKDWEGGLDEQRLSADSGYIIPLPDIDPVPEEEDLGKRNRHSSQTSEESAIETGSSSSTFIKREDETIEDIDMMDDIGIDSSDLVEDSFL

[20] = target: Tyrosine-protein kinase CSK (Homo sapiens) (UniProt P41240); assay: Inhibition of CSK at 1 uM
Tyrosine-protein kinase CSK (Homo sapiens), sequence (P41240 2-450 limits assumed): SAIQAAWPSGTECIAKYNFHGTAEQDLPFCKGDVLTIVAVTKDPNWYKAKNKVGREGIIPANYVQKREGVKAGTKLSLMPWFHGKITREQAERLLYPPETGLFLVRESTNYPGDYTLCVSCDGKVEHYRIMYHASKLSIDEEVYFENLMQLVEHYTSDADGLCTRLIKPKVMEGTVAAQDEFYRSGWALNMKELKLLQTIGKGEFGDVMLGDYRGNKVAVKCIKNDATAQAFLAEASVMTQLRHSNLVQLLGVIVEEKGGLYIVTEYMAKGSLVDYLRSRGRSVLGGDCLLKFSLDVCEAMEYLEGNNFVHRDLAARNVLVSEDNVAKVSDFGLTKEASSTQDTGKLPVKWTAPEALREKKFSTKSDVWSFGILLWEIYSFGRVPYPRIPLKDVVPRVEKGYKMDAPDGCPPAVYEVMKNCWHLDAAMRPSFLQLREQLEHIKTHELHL

[21] = target: Dual specificity mitogen-activated protein kinase kinase 1 (Homo sapiens) (UniProt Q02750); assay: Inhibition of MAP2K at 1 uM
[22] = target: Tyrosine-protein kinase ZAP-70 (Homo sapiens) (UniProt P43403); assay: Inhibition of ZAP70 at 1 uM
[23] = target: Epidermal growth factor receptor (Homo sapiens, UniProt P00533); details: 1 uM
[24] = target: Serine/threonine-protein kinase Chk1 (Homo sapiens) (UniProt O14757); assay: Inhibition of CHEK1 at 1 uM
[25] = test system: Mus musculus; assay: Toxicity in human A375 cells xenografted nude mouse; type: organism-based, A-375; details: in vivo
[26] = target: Aurora kinase A (Homo sapiens) (UniProt O14965); assay: Inhibition of AURKA at 1 uM
[27] = target: Fibroblast growth factor receptor 2 (Homo sapiens) (UniProt P21802); assay: Inhibition of FGFR2 at 1 uM
[28] = target: RAF proto-oncogene serine/threonine-protein kinase (Homo sapiens, UniProt P04049); assay: Inhibition of C-raf
[29] = Volume of distribution at steady state in nude mouse; type: ADME, organism-based; details: in vivo, read-out: Vdss
[30] = target: Receptor tyrosine-protein kinase erbB-2 (Homo sapiens) (UniProt P04626); assay: Inhibition of ERBB2 at 1 uM
[31] = target: T1, Angiopoietin-1 receptor; details: 1 uM
[32] = target: Rho-associated protein kinase 1 (Homo sapiens) (UniProt Q13464); assay: Inhibition of ROCK1 at 1 uM
[33] = target: Mitogen-activated protein kinase 14 (Homo sapiens, UniProt Q16539); assay: Inhibition of MAPK14
[34] = target: Serine/threonine-protein kinase PLK1 (Homo sapiens) (UniProt P53350); assay: Inhibition of PLK1 at 1 uM
[35] = Inhibition of PRKA at 1 uM
[36] = Drug level in tumor tissue of human A375 cells xenografted nude mouse at 25 mg/kg, po after 6 hrs; type: ADME, organism-based, Neoplasm, A-375; design: dose 25 mg/kg, route oral; details: read-out: Drug uptake

inhibition [1]: 5% | inhibition [2]: 9% | inhibition [3]: 48% | IC50 [4]: 293 nM | inhibition [5]: 70% | inhibition [6]: 21% | inhibition [7]: -6% | inhibition [8]: 7% | inhibition [9]: 15% | inhibition [10]: 5% | inhibition [12]: 4% | inhibition [14]: 5% | inhibition [15]: 68% | inhibition [16]: 5% | IC50 [17]: 0.16 nM | inhibition [18]: 10% | inhibition [19]: 5% | inhibition [20]: 19% | inhibition [21]: 12% | inhibition [22]: 4% | inhibition [23]: 77% | inhibition [24]: 0% | inhibition [26]: 7% | inhibition [27]: 66% | IC50 [28]: 8.52 nM | Vd [29]: 4.7 L/kg | inhibition [30]: 37% | inhibition [31]: 81% | inhibition [32]: 3% | IC50 [33]: 145 nM | inhibition [34]: 11% | inhibition [35]: 18% | concentration at 6 h [36]: 6.6 µM
Structure (SMILES): CN1C[C@@H]2C[C@H]1CN2c1cc(F)c(-c2ccnc3c(-c4cccc5[nH]ncc45)c(-c4ccncc4)nn23)c(F)c1
inhibition in vivo at 7.5 mg/kg [11]: 39% | inhibition [13]: Active | Activity [25]: Non-toxic
